PostGolgi yeast: growth inhibition of a yeast mutant, post-Golgi transport screen; post-Golgi transport phenotypic cell assay; inhibition, % at 10 µM; 98,000 tested, 0.9% active; AID 739;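 also: yeast cells grown in 1536-well plates; yeast grown about 18 h at 30C before absorbance read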
tolC growth inh: growth inhibitors of E. coli BW25113 tolC mutant; OD615; growth inhibition, % at 10 µM (by protocol); 65,000 tested, 2.2% active; AID 573;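 active = growth inhibition at or above a cutoff equal to the mean over every tested compound plus 3 SD, cut at about 60% in these data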;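 also: growth measured after 20 h incubation at 37 °C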
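Material: E. coli BW25113 ΔtolC::kan, tolC deletion mutant strain. Measure: percent growth inhibition. Schedule: 37 °C, 20 h exposure. Doses: single-point testing at 10 µM. Signal: A615 absorbance measurement. Buffer or medium: kanamycin-containing LB broth (50 µg/mL).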
HER2 expr 66K: lowers expression of human Her2 kinase; P04626; SKBR-3 HER2 protein level, AlphaScreen, 18-24 h; hits give low values; HER2 level % of control, % at 10 µM; 65,000 tested, 0.69% active;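 active = HER2 level under 5% of the carrier-only control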;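 also: 100% = DMSO carrier and 0% = 500 nM PU-H71 HSP90 inhibitor; lower value means stronger loss of Her2 protein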
Target sequence (P04626 whole entry, looked up): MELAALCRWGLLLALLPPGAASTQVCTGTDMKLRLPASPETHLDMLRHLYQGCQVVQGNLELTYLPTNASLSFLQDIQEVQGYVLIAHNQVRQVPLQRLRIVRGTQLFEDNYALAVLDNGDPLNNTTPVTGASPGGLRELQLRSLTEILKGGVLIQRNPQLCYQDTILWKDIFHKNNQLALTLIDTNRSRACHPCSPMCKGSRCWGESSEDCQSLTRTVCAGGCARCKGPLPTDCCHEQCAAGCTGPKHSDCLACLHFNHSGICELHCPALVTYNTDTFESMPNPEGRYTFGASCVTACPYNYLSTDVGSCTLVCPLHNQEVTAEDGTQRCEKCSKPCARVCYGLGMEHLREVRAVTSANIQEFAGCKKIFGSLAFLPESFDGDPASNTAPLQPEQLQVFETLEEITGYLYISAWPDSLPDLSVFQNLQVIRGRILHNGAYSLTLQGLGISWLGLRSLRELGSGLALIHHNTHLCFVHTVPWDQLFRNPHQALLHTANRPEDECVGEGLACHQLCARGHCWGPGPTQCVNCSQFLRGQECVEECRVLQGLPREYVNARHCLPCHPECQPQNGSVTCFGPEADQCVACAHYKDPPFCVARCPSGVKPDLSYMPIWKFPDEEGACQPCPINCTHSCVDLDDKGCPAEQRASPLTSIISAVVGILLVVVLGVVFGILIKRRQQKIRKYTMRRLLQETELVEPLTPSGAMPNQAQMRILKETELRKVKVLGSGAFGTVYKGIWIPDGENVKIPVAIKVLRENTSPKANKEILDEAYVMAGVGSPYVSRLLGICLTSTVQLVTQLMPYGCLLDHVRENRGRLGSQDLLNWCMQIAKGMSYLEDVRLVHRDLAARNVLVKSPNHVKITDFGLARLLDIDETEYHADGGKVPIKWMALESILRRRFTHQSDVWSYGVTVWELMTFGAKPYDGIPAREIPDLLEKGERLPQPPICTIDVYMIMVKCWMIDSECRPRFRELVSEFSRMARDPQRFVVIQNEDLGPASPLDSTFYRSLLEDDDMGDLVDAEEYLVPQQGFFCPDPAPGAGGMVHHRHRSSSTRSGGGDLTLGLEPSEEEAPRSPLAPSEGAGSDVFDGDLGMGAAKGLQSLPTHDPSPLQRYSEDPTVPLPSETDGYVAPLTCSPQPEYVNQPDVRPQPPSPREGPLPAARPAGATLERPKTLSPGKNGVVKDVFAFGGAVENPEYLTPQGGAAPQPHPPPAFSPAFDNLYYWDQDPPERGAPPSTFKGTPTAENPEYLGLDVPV
Ecoli WT expand: E. coli BW25113 growth inhibition, expanded screen | OD600 absorbance | growth inhibition, % at 100 µM | 98,000 tested, 0.15% active;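 active = growth inhibition above about 50% at one test dose, limit read from the data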;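 also: growth measured after 20 h incubation at 37 °C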
PostGolgi ctrl: inhibits growth of the yeast control strain; efflux-deficient yeast background strain, growth absorbance A615, 16 h; inhibition, % at 10 µM; 98,000 tested, 5% active; AID 738
* = called active by the depositor; . = no result given. Rows were chosen to be rich in hits. Some 6.6% of all compounds tested hit in one or more screens of this group. Rule as the data show it, unless noted: active = inhibition above about 30%; inactive = the rest.

SMILES | PostGolgi yeast | tolC growth inh | HER2 expr 66K | Ecoli WT expand | PostGolgi ctrl
O=C(CNS(=O)(=O)c1ccc(Br)s1)N1CCN(c2ncccn2)CC1 | -3 | -8 | 92 | 7 | 11
Cc1ccc(N(C(=O)Cn2nnc(-c3ccc(F)cc3)n2)C(CC(C)C)C(=O)NCC2CCCO2)cc1 (configuration not stated) | 3 | . | . | -19 | 2
COc1ccc(NC(=O)N(C2CCCCC2)C(C)c2cccnc2)c(OC)c1 (configuration not stated) | 80* | 8 | 103 | -3 | 28
CS(=O)(=O)N1CCC(C(=O)NCCN2CCN(Cc3ccccc3)CC2)CC1 | 31* | 0 | 103 | 6 | -3
CCOc1ccccc1OCC(=O)NN1Cc2ccccc2C1=N | -4 | . | . | 4 | 5
O=C(CSc1nc2ccccc2o1)Nc1nc2c(s1)CCCC2 | . | 63* | 62 | . | .
CCOC(=O)c1c(NC(=O)c2c(Br)cnn2C)c(C#N)nn1-c1ccccc1 | -5 | . | . | 4 | 41*
CCOC(=O)c1ccccc1NC(=O)c1c(F)c(F)c(F)c(F)c1F | 7 | 65* | 82 | -4 | -2
O=C(NCCc1ccccc1)c1nc2c(nnn2Cc2ccccc2Cl)c(=O)[nH]1 | 3 | 97* | 71 | -14 | 7
CCOC(=O)C1CCCN(C(=O)Cn2cccc2C(=O)c2ccccc2)C1 (configuration not stated) | 6 | -4 | 102 | 0 | 31*
CCCn1c2c(c(O)c(C(=O)Nc3ncccc3C)c1=O)CCCC2 | -2 | 50 | 82 | 1 | 43*
O=C(NCc1cccnc1)c1c(F)c(F)c(F)c(F)c1F | 15 | 6 | 91 | 0 | 17
COc1ccc(NCc2nnc(SCC(=O)c3ccc(OC)cc3)o2)cc1 | -10 | . | . | 0 | 16
CCCCn1c(SCC(=O)NCc2ccccc2)nc2ccc(N3CCOCC3)cc2c1=O | -5 | 7 | 113 | -6 | 35*
COc1ccc(OC)c(NC(=O)CSc2ccccc2)c1 | 2 | 26 | 99 | 7 | 10
CN(CC(=O)Nc1ccccc1N1CCOCC1)S(=O)(=O)c1ccc(F)cc1 | -5 | . | . | -2 | 31*
Cc1onc(-c2ccccc2)c1C(=O)Nc1cccc(C#N)c1 | -7 | 1 | 73 | 1 | 8
CC1CCN(c2nc3ccc(C(=O)N4CCN(Cc5ccc6c(c5)OCO6)CC4)cc3s2)CC1 | 10 | . | . | -18 | 41*
CN(C)c1nc(SCCOC(=O)Nc2ccccc2)nc(N(C)C)n1 | -6 | 86* | 114 | -29 | 13
O=C(CSc1nnc(-c2cccs2)n1CC1CCCO1)c1cc2ccccc2o1 (configuration not stated) | -6 | 11 | 103 | 3 | -10
CCOC(=O)N1CCC(N(CCOC)C(=O)Nc2ccc(Cl)c(Cl)c2)CC1 | -3 | 50 | 100 | -6 | 64*
Cc1cccc(N2CCN(C(=O)COc3cc(=O)n(C)c4ccccc34)CC2C)c1 (configuration not stated) | . | 4 | 94 | . | .
Cc1ccc(NCc2nc3ccccc3n2C)cc1 | -1 | 8 | 93 | 12 | 34*
O=C(C1CCN(Cc2cc(Cl)ccc2O)CC1)N1CCN(Cc2ccccc2)CC1 | 7 | 95* | 54 | 4 | 17
Cc1ccc(NC(=O)COc2ccccc2CNC(C)(C)CC(C)(C)C)cc1 | -4 | . | . | 16 | 26
SMILES | PostGolgi yeast | tolC growth inh | HER2 expr 66K | Ecoli WT expand | PostGolgi ctrl
CCc1ccc(NC(=O)N(C2CCCCC2)C(C)c2cccnc2)cc1 (configuration not stated) | 107* | . | . | -6 | 95*
Cc1nc2sc(C(c3cccs3)N3CCC(C(N)=O)CC3)c(O)n2n1 (configuration not stated) | 2 | -5 | 124 | -1 | -1
O=C(OCc1ccc(F)cc1)c1ccc2c(c1)-c1ccccc1C2=O | 2 | . | . | -13 | 38*
CCOC(=O)c1sc(NC(=O)c2ccc(Cl)s2)cc1C | -6 | 20 | 97 | -5 | 6
Cc1cc(/C=N/n2cnnc2)c(C)n1-c1ccc(OCc2ccc(Cl)cc2Cl)cc1 | 21 | . | . | 5 | 96*
CCSCc1nnc(SCC(=O)Nc2nc3ccccc3s2)n1C | 7 | -9 | 142 | -1 | 36*
CC(C)Oc1snc(Cl)c1C(N)=O | 8 | -17 | 93 | 6 | -10
Cc1sc(NC(=O)c2ccco2)c(C(c2cccnc2)N2CCN(C)CC2)c1C (configuration not stated) | -4 | . | . | 3 | 15
Cc1nnc(SCC(=O)N2CC(=O)Nc3ccccc32)n1-c1ccccc1 | 6 | -13 | 123 | -4 | 10
Cc1cc(C)c2nc(N3CCCN(C(=O)c4cnccn4)CC3)c(C#N)cc2c1 | -8 | 18 | 86 | 0 | 10
CCc1nnc(NC(=O)c2ccc(S(=O)(=O)N(CC)Cc3ccccc3)cc2)o1 | 9 | 100* | 79 | 2 | 6
C#CC(CO)N(CCN(Cc1ccccc1)C(C#C)CO)Cc1ccccc1 (configuration not stated) | 9 | 42 | 166 | -6 | 29
Cc1nc(NS(=O)(=O)c2ccccc2C)c2c3c(sc2n1)CCC3 | 0 | . | . | -1 | 47*
COc1ccccc1-c1cc(C(=O)NCc2ccccc2)no1 | 9 | 80* | 83 | -10 | 26
Cc1ccc2[nH]c(C)c(CN(C)C3CCN(C)CC3)c(=O)c2c1 | . | -4 | 87 | . | .
Fc1ccc(NC(=S)NN=C2CCCCCC2)cc1 | 7 | . | . | 3 | 2
CCOC(=O)c1ccccc1NC(=O)c1ccc(F)cc1 | -6 | . | . | 2 | 8
Cc1nc2ncnn2c(N2CCCC(C(=O)Nc3ccc4c(c3)CCC4)C2)c1C (configuration not stated) | 1 | 18 | 97 | 5 | 16
COc1ccc(-n2nc3c(c2NC(=O)c2c(-c4ccccc4Cl)noc2C)CS(=O)(=O)C3)cc1 | -6 | 2 | 125 | 1 | 0
CNc1nc(SCc2ccccc2Cl)nc2c1CCCC2 | 17 | . | . | -9 | 45*
CCOc1ccc(N2C(=O)CC(Sc3nc(C)cc(C)c3C#N)C2=O)cc1 (configuration not stated) | 2 | 4 | -9.9* | -4 | 14
COc1cc(C(=O)Nc2ccc(S(=O)(=O)N3CCCCC3C)cc2)cc(OC)c1OC (configuration not stated) | -7 | 6 | 109 | -6 | 29
O=C(Nc1ccccc1)N1CCCC(c2nc(-c3cccs3)no2)C1 (configuration not stated) | 2 | 18 | 91 | 6 | 27
Cn1c(=O)n(CC(=O)NC2CCCCC2)c(=O)c2ccccc21 | -3 | -18 | 76 | 3 | 10
Cc1n[nH]c(C)c1S(=O)(=O)N(CC(=O)NC1CCCC1)c1ccc(C(C)C)cc1 | -5 | 3 | 95 | -7 | 4
COc1ccc(-c2cc(O)cc(O)c2)cc1 | 2 | 2 | 140 | 24 | 22
Cc1nn(-c2ccccc2)c(-c2ccccc2)c1C(=O)O | 1 | -5 | 95 | -31 | 17
CCSc1nc2c(c(=O)n1Cc1ccccc1)SC(C)C2 (configuration not stated) | 1 | 40 | 97 | -2 | 33*

Screening results deposited in PubChem BioAssay by SRMLSC.
